# Experimental data pooled from the literature.
# pIC50: −log10 of the molar value.
# PDE10A: cAMP and cAMP-inhibited cGMP 3',5'-cyclic phosphodiesterase 10A (PDE10A, Homo sapiens, UniProt Q9Y233)
# SLC6A3: Sodium-dependent dopamine transporter (SLC6A3, Homo sapiens, UniProt Q01959)
# CHEK1: Serine/threonine-protein kinase Chk1 (CHEK1, Homo sapiens, UniProt O14757)
# DDR2: Discoidin domain-containing receptor 2 (DDR2, Homo sapiens, UniProt Q16832)
SMILES,target,test,pIC50
Cc1cccc(-c2ccnc3c(C(=O)O)cnn23)c1,"Toll-like receptor 8 (TLR8, Homo sapiens, UniProt Q9NR97)",reporter gene,< 4.70
COc1ccc(CNc2c(CO)cnc3c(C4CC4)cc(C#N)cc23)cn1,PDE10A,"enzyme activity, inhibitor",< 5.00
Clc1ccc(C(c2ccccc2)c2nnnn2CCCCN2CCC(CCCc3ccccc3)CC2)cc1 (centres unmarked),SLC6A3,"transporter uptake, inhibitor",6.48
COc1cc(-c2ccc3c(c2)Nc2ccc(CC(=O)N4CCCC(O)C4)cc2NC3=O)ccc1Cl (centres unmarked),CHEK1,"enzyme activity, inhibitor",7.83
COc1ccc2c(c1)C(CC(=O)Nc1cccnc1)=C(C)/C2=C/c1cc(OC)c(OC)c(OC)c1,PDE10A,"enzyme activity, inhibitor, FP",6.52
COC(=O)Cc1ccc2c(c1)NC(=O)c1ccc(-c3cn(C)cn3)cc1N2,CHEK1,"enzyme activity, inhibitor",5.11
OC[C@H]1O[C@@H](n2cnc3c(NCCCc4ccccc4)ncnc32)[C@H](O)[C@@H]1O,"Protein arginine N-methyltransferase 1 (PRMT1, Homo sapiens, UniProt Q99873)","enzyme activity, inhibitor, fluorescence",< 4.00
CCCC[C@H](NC(=O)[C@H](C)c1c(C)[nH]c2ccc(O)cc12)c1ncc(-c2cc3ccccc3nc2OC)[nH]1,"Histone deacetylase 5 (HDAC5, Homo sapiens, UniProt Q9UQL6)","enzyme activity, inhibitor",< 4.35
COc1cc(C[C@H]2C(=O)OC[C@@H]2Cc2ccc(OC)c(OC)c2)ccc1O,PDE10A,"enzyme activity, inhibitor",< 5.30
COC(=O)Cc1ccc2c(c1)NC(=O)c1ccc(-c3cccc4ccccc34)cc1N2,CHEK1,"enzyme activity, inhibitor",< 5.00
C=C1CC[C@@H]([C@H](C)CC(=O)/C=C(\C)C(=O)O)[C@@]12CCC1=C2CC[C@H]2C(C)(C)C(=O)CC[C@]12C,"ATP-citrate synthase (ACLY, Homo sapiens, UniProt P53396)","enzyme activity, inhibitor",< 4.70
Clc1ccc(C(c2ccccc2)c2nnnn2CCCN2CCC(Cc3ccccc3)CC2)cc1 (centres unmarked),SLC6A3,"transporter uptake, inhibitor",6.65
CNC(=O)c1cc2c(Oc3ccc(NC(=O)C4(C(=O)Nc5ccc(F)cc5)CC4)cc3)ccnc2cc1OC,DDR2,"enzyme activity, inhibitor, radiometric",7.39
CN(CCOc1ccc(CC2SC(=O)NC2=O)cc1)c1ccccn1 (centres unmarked),"Pantothenate kinase 3 (PANK3, Homo sapiens, UniProt Q9H999)","enzyme activity, inhibitor, ATP luminescence",5.77
Clc1ccc(C(c2ccccc2)c2nnnn2CCCCN2CCC(CCc3ccccc3)CC2)cc1 (centres unmarked),SLC6A3,"transporter uptake, inhibitor",6.35
CCN(CC)C(=O)CC(c1ccc2c(c1)OCO2)c1c(O)cc(OC)cc1OC (centres unmarked),"Nuclear receptor ROR-gamma (Mus musculus, UniProt P51450)",reporter gene,< 4.30
COc1cc(-c2ccc3c(c2)Nc2ccc(NC(N)=O)cc2NC3=O)ccc1[N+](=O)[O-],CHEK1,"enzyme activity, inhibitor",8.19
O=C(O)C1=CCCN(CCON=C(c2ccccc2)c2ccccc2)C1,"Sodium- and chloride-dependent GABA transporter 1 (Slc6a1, Rattus norvegicus, UniProt P23978)","ligand displacement, radioligand",6.41
OC1CCC(NCc2ccc3c(c2)Cc2c-3n[nH]c2-c2ccc[nH]2)CC1 (centres unmarked),CHEK1,"enzyme activity, inhibitor",5.78
Cc1cnc(-c2ccc(-c3ccc(NC(=O)Nc4c(F)cc(F)cc4F)cc3F)c3c2C(=O)NC3)[nH]1,DDR2,"enzyme activity, inhibitor",9.00
